According to ChEMBL document CHEMBL3769304, “Potent α-amino-β-lactam carbamic acid ester as NAAA inhibitors. Synthesis and structure-activity relationship (SAR) studies” (Eur J Med Chem, 2016):
Values after ≈ are worked out from the molar mass of the structure shown.

Columns and labels:
[1] = Kinetic solubility of the compound in PBS at pH 7.4 after 24 hrs by UPLC/MS analysis; type: physicochemical; details: read-out: Kinetic_solubility
Outline: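 Kinetic solubility measured in PBS, pH 7.4; mean of three or more determinations.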

[2] = Half life in rat plasma after 2 hrs by LC/MS-MS analysis; type: ADME, cell-free
[3] = target: T1, Fatty-acid amide hydrolase 1 (Homo sapiens) (UniProt O00519); experiment: Inhibition of human FAAH at 10 uM by fluorescence assay
T1 sequence (whole entry): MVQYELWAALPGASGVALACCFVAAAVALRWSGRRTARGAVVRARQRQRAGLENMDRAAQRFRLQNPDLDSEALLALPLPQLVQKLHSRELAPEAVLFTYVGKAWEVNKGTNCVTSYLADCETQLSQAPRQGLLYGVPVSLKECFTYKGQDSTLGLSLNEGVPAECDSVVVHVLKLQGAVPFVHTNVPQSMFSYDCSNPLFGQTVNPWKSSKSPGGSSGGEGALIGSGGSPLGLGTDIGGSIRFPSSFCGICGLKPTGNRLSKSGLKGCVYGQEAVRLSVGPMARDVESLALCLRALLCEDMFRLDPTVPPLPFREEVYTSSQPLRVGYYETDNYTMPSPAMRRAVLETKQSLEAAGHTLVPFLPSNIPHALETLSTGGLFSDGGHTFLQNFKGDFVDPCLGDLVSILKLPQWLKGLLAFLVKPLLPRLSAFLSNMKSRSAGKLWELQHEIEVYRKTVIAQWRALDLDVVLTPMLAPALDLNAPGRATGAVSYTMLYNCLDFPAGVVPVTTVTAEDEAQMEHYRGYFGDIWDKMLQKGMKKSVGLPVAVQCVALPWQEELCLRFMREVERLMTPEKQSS
Outline: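 Enzyme source: membrane pellet (105,000 × g, re-suspended in PBS) from HEK293 cells stably transfected with h-FAAH-1; fluorogenic read-out; percent inhibition at 10 µM from two determinations.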

[4] = Half life in rat liver microsomes preincubated for 15 mins followed by NADPH addition measured after 1 hr by LC/MS-MS analysis; type: ADME
Acid ceramidase = target: T2, Acid ceramidase (Homo sapiens, UniProt Q13510); experiment: Inhibition of human acid ceramidase by UPLC/MS analysis
T2 sequence (Q13510 whole entry): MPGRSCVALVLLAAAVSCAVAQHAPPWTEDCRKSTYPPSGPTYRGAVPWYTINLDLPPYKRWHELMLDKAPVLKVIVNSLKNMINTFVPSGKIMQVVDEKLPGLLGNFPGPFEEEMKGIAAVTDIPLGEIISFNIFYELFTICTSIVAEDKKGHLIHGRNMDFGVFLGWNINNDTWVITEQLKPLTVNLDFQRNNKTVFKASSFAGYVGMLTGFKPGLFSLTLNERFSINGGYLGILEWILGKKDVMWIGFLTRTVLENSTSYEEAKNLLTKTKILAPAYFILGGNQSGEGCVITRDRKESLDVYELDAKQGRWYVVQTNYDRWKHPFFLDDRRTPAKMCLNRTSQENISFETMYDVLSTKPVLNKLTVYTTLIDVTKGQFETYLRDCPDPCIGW

[5] = Half life in mouse plasma after 2 hrs by LC/MS-MS analysis; type: ADME, cell-free
Homo sapiens = organism: Homo sapiens; experiment: Selectivity ratio of IC50 for human acid ceramidase to IC50 for recombinant human NAAA
[6] = Half life in mouse liver microsomes preincubated for 15 mins followed by NADPH addition measured after 1 hr by LC/MS-MS analysis; type: ADME
[7] = target: T3, N-acylethanolamine-hydrolyzing acid amidase (Homo sapiens, UniProt Q02083); experiment: Inhibition of human NAAA expressed in HEK293 cells preincubated for 10 mins followed by N-(4-methyl-2-oxo-chromen-7-yl)-hexadecanamide substrate addition for 50 mins by fluorescence assay; type: cell-based
T3 sequence (Q02083 whole entry): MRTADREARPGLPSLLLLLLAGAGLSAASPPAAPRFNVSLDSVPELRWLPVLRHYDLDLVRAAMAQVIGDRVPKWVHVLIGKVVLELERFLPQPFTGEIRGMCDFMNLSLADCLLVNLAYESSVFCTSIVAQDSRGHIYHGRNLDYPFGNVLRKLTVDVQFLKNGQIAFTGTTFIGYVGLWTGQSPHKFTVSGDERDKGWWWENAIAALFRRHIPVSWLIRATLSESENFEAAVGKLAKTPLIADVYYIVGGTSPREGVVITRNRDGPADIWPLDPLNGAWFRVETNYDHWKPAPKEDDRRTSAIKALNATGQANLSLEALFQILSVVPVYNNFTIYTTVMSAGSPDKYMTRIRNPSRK

[8] = target: T3, N-acylethanolamine-hydrolyzing acid amidase; experiment: Inhibition of human NAAA expressed in HEK293 cells preincubated for 10 mins followed by N-(4-methyl-2-oxo-chromen-7-yl)-hexadecanamide substrate addition for 50 mins by microplate reader analysis

Row | solubility kinetic at 24 h [1] [µM] | half-life [2] [min] | inhibition [3] [%] | half-life [4] [min] | IC50 (Acid ceramidase) [nM] | half-life [5] [min] | Ratio IC50 (Homo sapiens) | half-life [6] [min] | IC50 [7] [nM] | IC50 [8] [nM] | Structure (SMILES)
1 | > 250 | > 120 | < 10 | 40 | 8090 | 25 | 365 | 30 |  |  | O=C(N[C@H]1CNC1=O)OCc1ccc2c(c1)OC(F)(F)O2
2 | 51 (≈ 15.4 µg/mL) | 104 | < 10 | < 5 | 1510 | 57 | 125 | 5 |  |  | O=C(N[C@H]1CNC1=O)OCc1ccc(C2CCCCC2)cc1
3 |  |  |  |  |  |  |  |  | 1110 |  | O=C(N[C@H]1CNC1=O)OCCCCc1ccccc1
4 | 83 (≈ 22.9 µg/mL) | > 120 | < 10 | < 5 | 390 | 29 | 55 | < 5 |  |  | CCCCc1ccc(COC(=O)N[C@H]2CNC2=O)cc1
5 |  |  |  |  |  |  |  |  | 1040 |  | Cc1ccc(COC(=O)N[C@H]2CNC2=O)cc1
6 | > 250 | 7 | < 10 | 10 | 10500 | 33 | 140 | 34 |  |  | O=C(N[C@H]1CNC1=O)OCCCCC1CCC(F)(F)CC1
7 | > 250 | > 120 | < 10 | < 5 | 2410 | 31 |  | 11 |  |  | CCCOc1ccc(COC(=O)N[C@H]2CNC2=O)cc1
8 |  |  |  |  |  |  |  |  | 520 |  | COc1ccc(CCCCOC(=O)N[C@H]2CNC2=O)cc1
9 |  |  |  |  |  |  |  |  | 2670 |  | O=C(N[C@H]1CNC1=O)OCCCOC1CCCCC1
10 |  |  |  |  |  |  |  |  | 130 |  | O=C(N[C@H]1CNC1=O)OCc1ccc2c(c1)CCC2
11 | 144 (≈ 38.6 µg/mL) | 12 | < 10 | < 5 | 6270 | 41 |  | < 5 |  |  | O=C(N[C@H]1CNC1=O)OCCCCC1CCCCC1
12 |  |  |  |  |  |  |  |  | 44 |  | O=C(N[C@H]1CNC1=O)OCCCC1CCCCC1
13 |  |  |  |  |  |  |  |  |  | 340 | CCCCCCCCC(=O)N[C@H]1CNC1=O

Row | Structure (SMILES) | solubility kinetic at 24 h [1] [µM] | half-life [2] [min] | inhibition [3] [%] | half-life [4] [min] | IC50 (Acid ceramidase) [nM] | half-life [5] [min] | Ratio IC50 (Homo sapiens) | half-life [6] [min] | IC50 [7] [nM] | IC50 [8] [nM]
14 | O=C(N[C@H]1CNC1=O)OCCCCc1ccc(C(F)(F)F)cc1 |  |  |  |  |  |  |  |  | 73 | 
